This passage reports inhibition, IC50 and Activity results from ChEMBL document CHEMBL2010800, “Methoxychalcone inhibitors of androgen receptor translocation and function” (Bioorg Med Chem Lett, 2012).

pIC50: −log10 of the molar value. Active and inactive are the calls of the source. The rule behind the calls is not given here.

Broadly, the inhibition is how much of the control response was suppressed. Usually pIC50 stands for −log10 of the IC50, conventionally taken in molar units.

The target of test [1] is T1, Androgen receptor (Homo sapiens) (UniProt P10275).
T1 sequence (whole entry): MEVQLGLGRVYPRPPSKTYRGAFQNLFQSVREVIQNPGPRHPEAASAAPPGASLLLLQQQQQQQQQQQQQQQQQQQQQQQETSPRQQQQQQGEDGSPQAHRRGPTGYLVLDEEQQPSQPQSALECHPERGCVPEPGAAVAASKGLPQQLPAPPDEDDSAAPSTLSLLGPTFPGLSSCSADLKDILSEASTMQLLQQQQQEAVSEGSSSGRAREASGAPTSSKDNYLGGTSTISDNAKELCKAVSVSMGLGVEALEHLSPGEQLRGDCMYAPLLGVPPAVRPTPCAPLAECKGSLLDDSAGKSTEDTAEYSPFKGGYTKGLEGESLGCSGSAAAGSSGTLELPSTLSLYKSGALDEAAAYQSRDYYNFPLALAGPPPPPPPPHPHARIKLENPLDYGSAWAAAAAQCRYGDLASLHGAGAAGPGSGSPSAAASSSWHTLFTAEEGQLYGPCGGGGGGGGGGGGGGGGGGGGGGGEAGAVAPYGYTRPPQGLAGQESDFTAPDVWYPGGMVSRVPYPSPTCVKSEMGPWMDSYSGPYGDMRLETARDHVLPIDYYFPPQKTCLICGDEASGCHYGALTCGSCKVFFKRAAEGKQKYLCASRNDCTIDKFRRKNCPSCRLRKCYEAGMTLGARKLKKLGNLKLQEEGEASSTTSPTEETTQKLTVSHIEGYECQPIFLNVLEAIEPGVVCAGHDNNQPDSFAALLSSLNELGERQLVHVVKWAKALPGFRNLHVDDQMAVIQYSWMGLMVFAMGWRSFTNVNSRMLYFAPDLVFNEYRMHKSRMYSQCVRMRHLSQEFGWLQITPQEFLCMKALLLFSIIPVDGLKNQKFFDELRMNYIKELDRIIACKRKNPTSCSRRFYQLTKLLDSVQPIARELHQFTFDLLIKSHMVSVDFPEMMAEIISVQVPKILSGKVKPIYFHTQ
The experiment in a line: Antagonist activity at androgen receptor in human LNCAP cells assessed as inhibition of R1881-induced prostate specific antigen mRNA expression after 20 hrs by real time RT-PCR analysis relative to control. It is filed as functional, cell-based. An outline of the steps: (§1)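 LNCaP cells were first kept 3 days in phenol red-free RPMI 1640 with 10% charcoal-stripped FBS and 1% antibiotic-antimycotic. They were then exposed for 20 hr to compound at 10, 5 or 1 μM together with 0.5 nM R1881. PSA and TMPRSS2 mRNA were quantified by real-time RT-PCR against DMSO-treated controls.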
On the technique in general: Real-time PCR tracks product formation cycle by cycle.

The target of test [2] is T1, Androgen receptor (Homo sapiens). Kind of test: Antagonist activity at androgen receptor in human LNCAP cells assessed as inhibition of R1881-induced transmembrane protease serine 2 mRNA expression after 20 hrs by real time RT-PCR analysis. It is filed as functional, cell-based. An outline of the steps:
as §1

Test [3] has the same target. The experiment in a line: Antagonist activity at androgen receptor in human LNCAP cells assessed as decrease in prostate specific antigen mRNA level at 2.5 uM after 20 hrs by real time RT-PCR analysis. It is filed as functional, cell-based. An outline of the steps:
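LNCaP prostate cancer cells (AR carries T877A ligand-binding-domain mutation) exposed to compound at 2.5 μM for 20 hr; PSA mRNA quantified by real-time RT-PCR and expressed relative to DMSO-treated control cells set to 1; mean values, n = 3.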

The target in test [4] is T2, Androgen receptor (Homo sapiens, UniProt P10275).
T2 sequence (P10275 whole entry): T1 sequence (whole entry)
The experiment in a line: Antagonist activity at androgen receptor in human LNCAP cells assessed as decrease in prostate specific antigen mRNA level after 20 hrs by real time RT-PCR analysis.

Test [5] concerns the target T2, Androgen receptor. The experiment in a line: Antagonist activity at androgen receptor in human LNCAP cells assessed as decrease in transmembrane protease serine 2 mRNA level after 20 hrs by real time RT-PCR analysis.
For test [6], the system named is LNCaP. The experiment in a line: Cytotoxicity against human LNCAP cells after 3 days. It is filed as functional, cell-based. The settings on record: 72 h.
Test [7] deals with T1, Androgen receptor (Homo sapiens). The settings on record: LNCaP, 10 uM.
Test [8] shares this target. The settings on record: LNCaP, 10 uM. The source holds these as a separate data set.
Test [9] shares this target. The following applies: LNCaP, 10 uM. This is another data set of the same source.
Test [10] has the same target. The following applies: LNCaP, 10 uM. This is another data set of the same source.
Test [11] shares this target. The following applies: LNCaP, 10 uM. The source holds these as a separate data set.
For test [12] the target is unchanged. The experiment in a line: Agonist activity at androgen receptor in human LNCAP cells assessed as potentiation of R1881-induced prostate specific antigen mRNA expression at 1 uM after 20 hrs by real time RT-PCR analysis. It is filed as functional, cell-based. An outline of the steps: as §1
The target is the same in test [13]. Kind of test: Agonist activity at androgen receptor in human LNCAP cells assessed as potentiation of R1881-induced transmembrane protease serine 2 mRNA expression at 1 uM after 20 hrs by real time RT-PCR analysis. It is filed as functional, cell-based. An outline of the steps:
as §1

As to `COc1ccc(C(=O)/C=C/c2ccc([N+](=O)[O-])cc2)c(OC)c1OC`, the inhibition result in [1] is “Dose-dependent effect”; in test [2], “Dose-dependent effect”; in test [3], 84%.

Regarding `COc1ccc(C(=O)/C=C/c2cccc(C(F)(F)F)c2)c(OC)c1OC`, the inhibition in test [3] was found to be 81%.

For the compound `COc1ccccc1C(=O)/C=C/c1ccccc1`, the inhibition in [3] was found to be 63%.

Regarding `COc1cccc(OC)c1C(=O)/C=C/c1cccc([N+](=O)[O-])c1`, the inhibition in test [3] is 85%.

Take `COc1ccccc1C(=O)/C=C/c1ccccc1C(F)(F)F`: in test [3], the inhibition was 94%.

Consider `COc1cccc(OC)c1C(=O)/C=C/c1ccc([N+](=O)[O-])cc1[N+](=O)[O-]`, for which the inhibition in [3] turned out to be 81%.

Turning to `COc1ccc(C(=O)/C=C/c2ccc(C#N)cc2)cc1OC`, the inhibition result in test [1] was “Dose-dependent effect”; in test [2] it was “Dose-dependent effect”; in [3], 85%.

In the case of `COc1cccc(OC)c1C(=O)/C=C/c1ccccc1C(F)(F)F`, in [3], the inhibition stood at 87%.

For the compound `COc1ccccc1C(=O)/C=C/c1ccccc1[N+](=O)[O-]`, the pIC50 in test [4] was 6.22; in test [5], 6.12; in test [6] it was 5.47. The inhibition result in test [1] is “Dose-dependent effect”; in test [2], “Dose-dependent effect”; in test [3] it was 94%; in test [7] it was 99%; in test [8], 89%; in [11] it was “Dose-dependent effect”. Moreover, the inhibition entry in test [9] and in test [10] was “Active” in each case.

With `COc1ccc(C(=O)/C=C/c2cccc([N+](=O)[O-])c2)c(OC)c1OC`, the inhibition entry was “Dose-dependent effect” in test [1], “Dose-dependent effect” in [2] and 84% in test [3]. Also, the result in test [12] and in [13] was Active.

For the compound `COc1ccc(C(=O)/C=C/c2ccc([N+](=O)[O-])cc2)cc1OC`, the inhibition entry in test [1] and in [2] was “Dose-dependent effect” each time.

Turning to `COc1ccc(OC)c(C(=O)/C=C/c2ccc(C#N)cc2)c1`, the inhibition in test [3] was 82%.

Regarding `COc1cccc(OC)c1C(=O)/C=C/c1ccc([N+](=O)[O-])cc1`, the inhibition in test [3] amounted to 90%.
